Test results reported in ChEMBL document CHEMBL4261524, “Succinct synthesis of saturated hydroxy fatty acids and in vitro evaluation of all hydroxylauric acids on FFA1, FFA4 and GPR84” (Medchemcomm, 2017).
Activity calls are given as the source filed them. The rule behind the calls is not given here.

How the values were obtained:
[1] = biological target: T1, Free fatty acid receptor 1 (Homo sapiens, UniProt O14842); assay: Agonist activity at N-terminal FLAG-tagged/C-terminal eYFP-fused human FFA1 receptor expressed in Flp-In T-Rex 293 cells assessed as induction of Ca2+ mobilization after 45 mins by Fura2-AM dye-based fluorescence assay; format: functional, cell-based
T1 sequence (O14842 whole entry, the tested form may be a part): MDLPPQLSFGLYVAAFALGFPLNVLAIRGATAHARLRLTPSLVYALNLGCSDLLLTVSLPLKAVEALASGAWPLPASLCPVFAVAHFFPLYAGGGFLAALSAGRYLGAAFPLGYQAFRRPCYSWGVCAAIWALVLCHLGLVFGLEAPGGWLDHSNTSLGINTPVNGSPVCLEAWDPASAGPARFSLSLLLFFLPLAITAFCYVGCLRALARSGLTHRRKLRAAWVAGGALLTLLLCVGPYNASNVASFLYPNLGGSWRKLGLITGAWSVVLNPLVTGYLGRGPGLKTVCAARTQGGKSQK

[2] = biological target: T2, Free fatty acid receptor 4 (Homo sapiens, UniProt Q5NUL3); assay: Agonist activity at N-terminal FLAG-tagged/C-terminal eYFP-fused human FFA4 receptor expressed in HEK293T cells assessed as induction of beta-arrestin-2 recruitment after 5 mins by BRET assay; format: functional, cell-based
T2 sequence (Q5NUL3 whole entry): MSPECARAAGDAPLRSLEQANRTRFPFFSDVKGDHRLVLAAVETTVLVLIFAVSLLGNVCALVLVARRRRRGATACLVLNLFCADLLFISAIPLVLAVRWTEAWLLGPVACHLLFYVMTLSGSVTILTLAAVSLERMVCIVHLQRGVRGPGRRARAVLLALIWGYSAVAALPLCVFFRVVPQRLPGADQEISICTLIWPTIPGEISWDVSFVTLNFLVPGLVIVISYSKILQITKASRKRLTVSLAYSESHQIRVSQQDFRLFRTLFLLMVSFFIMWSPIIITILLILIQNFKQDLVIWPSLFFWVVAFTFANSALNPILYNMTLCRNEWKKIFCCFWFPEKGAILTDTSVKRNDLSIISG

[3] = biological target: T1, Free fatty acid receptor 1; assay: Agonist activity at N-terminal FLAG-tagged/C-terminal eYFP-fused human FFA1 receptor expressed in HEK293T cells assessed as induction of beta-arrestin-2 recruitment after 15 mins by BRET assay; format: functional, cell-based
[4] = biological target: T3, G-protein coupled receptor 84 (Homo sapiens, UniProt Q9NQS5); assay: Agonist activity at N-terminal FLAG-tagged/C-terminal eYFP-fused human GPR84 expressed in CHO cell membranes assessed as induction of [35S]GTPgammaS binding after 1 hr by liquid scintillation counting method; format: functional
T3 sequence (Q9NQS5 whole entry, the tested form may be a part): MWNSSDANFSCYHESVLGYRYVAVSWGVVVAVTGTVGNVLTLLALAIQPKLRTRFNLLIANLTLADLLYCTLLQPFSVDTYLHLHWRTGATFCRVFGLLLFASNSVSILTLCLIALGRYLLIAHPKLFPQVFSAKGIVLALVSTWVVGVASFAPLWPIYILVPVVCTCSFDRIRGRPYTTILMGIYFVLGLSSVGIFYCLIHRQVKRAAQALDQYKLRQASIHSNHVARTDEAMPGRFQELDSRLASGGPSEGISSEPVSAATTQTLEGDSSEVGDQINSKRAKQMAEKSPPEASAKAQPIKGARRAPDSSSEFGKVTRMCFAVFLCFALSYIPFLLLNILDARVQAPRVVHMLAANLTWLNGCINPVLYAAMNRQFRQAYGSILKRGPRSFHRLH
Outline: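 Membranes were prepared from FLAG-GPR84-eYFP-expressing cells by homogenization in 10 mM Tris-HCl pH 7.4 with 0.1 mM EDTA, a 1000 × g spin to clear debris, then a 38 000 × g pellet. 10 μg membrane was incubated 1 h at 30 °C in HEPES/MgCl2/NaCl buffer, pH 7.5, with 0.05% fatty-acid-free BSA, 1 μM GDP and 0.1 nM [35S]GTPγS. Binding was read on GF/C filters by scintillation counting; means ± SEM, n ≥ 3.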

[5] = biological target: T1, Free fatty acid receptor 1; assay: Agonist activity at N-terminal FLAG-tagged/C-terminal eYFP-fused human FFA1 receptor expressed in HEK293T cells assessed as induction of beta-arrestin-2 recruitment at 100 uM after 15 mins by BRET assay relative to control; format: functional, cell-based
[6] = biological target: T3, G-protein coupled receptor 84; assay: Agonist activity at N-terminal FLAG-tagged/C-terminal eYFP-fused human GPR84 expressed in CHO cell membranes assessed as inhibition of forskolin-induced cAMP accumulation up to 100 uM preincubated for 20 mins followed by forskolin-induction and measured after 20 mins; format: functional, cell-based
[7] = biological target: T3, G-protein coupled receptor 84; assay: Agonist activity at N-terminal FLAG-tagged/C-terminal eYFP-fused human GPR84 expressed in CHO cell membranes assessed as inhibition of forskolin-induced cAMP accumulation preincubated for 20 mins followed by forskolin-induction and measured after 20 mins; format: functional, cell-based

| Compound | EC50 [2] | EC50 [3] | EC50 [4] | Activity [5] | inhibition [6] | EC50 [7] | EC50 [1] |
| --- | --- | --- | --- | --- | --- | --- | --- |
| CCCCCC[C@@H](O)C/C=C\CCCCCCCC(=O)O | 1.32 µM |  |  |  |  |  | 11.5 µM |
| CCCCCCC(O)CCCCC(=O)O (centres undefined) | > 100 µM | 18.6 µM | > 100 µM |  |  |  |  |
| CCCC(O)CCCCCCCC(=O)O (centres undefined) | > 100 µM | > 100 µM | > 100 µM |  |  |  |  |
| CCCCCCCC(O)CCCC(=O)O (centres undefined) | > 100 µM | > 100 µM | > 100 µM |  |  |  |  |
| O=C(O)CCCCCCCCCCCCCCCO | 1.7 µM |  |  |  |  |  | 20.9 µM |
| CCCCCCCCCC(O)CC(=O)O (centres undefined) | > 100 µM | > 100 µM | 5.25 µM | < 25% |  |  |  |
| O=C(O)CCCCCCCCCCCO | > 100 µM | > 100 µM | 20.9 µM |  |  |  |  |
| CCCCCC(O)CCCCCC(=O)O (centres undefined) | > 100 µM | > 100 µM | > 100 µM |  |  |  |  |

More lines, main results first:

| EC50 [2] | EC50 [3] | EC50 [4] | Activity [5] | inhibition [6] | EC50 [7] | Compound | EC50 [1] |
| --- | --- | --- | --- | --- | --- | --- | --- |
| > 100 µM | > 100 µM | > 100 µM |  |  |  | CCC(O)CCCCCCCCC(=O)O (centres undefined) |  |
| 7.59 µM |  | 10.5 µM |  | inactive | 8.71 µM | CCCCCCCCCCCC(=O)O [DODECANOATE] | 11.5 µM |
| > 100 µM | > 100 µM | > 100 µM |  |  |  | CC(O)CCCCCCCCCC(=O)O (centres undefined) |  |
| > 100 µM | > 100 µM | 38 µM |  |  |  | CCCCCCCCC(O)CCC(=O)O (centres undefined) |  |
| > 100 µM | 6.76 µM | 12.9 µM |  |  |  | CCCCCCCCCCC(O)C(=O)O (centres undefined) |  |
| 1.74 µM |  |  |  |  |  | CCCCCCC(O)CCCCCCCCCCC(=O)O (centres undefined) |  |
| > 100 µM | > 100 µM | > 100 µM |  |  |  | CCCCC(O)CCCCCCC(=O)O (centres undefined) |  |
